In ChEMBL document CHEMBL4480426, “Novel multi-target directed ligands based on annelated xanthine scaffold with aromatic substituents acting on adenosine receptor and monoamine oxidase B. Synthesis, in vitro and in silico studies” (Bioorg Med Chem, 2019):

What was measured:
[1] = molecular target: T1, Adenosine receptor A2a (Homo sapiens, UniProt P29274); assay: Displacement of [3H]MSX2 from recombinant human adenosine A2a receptor expressed in HEK293 cells; format: cell-based
[2] = molecular target: T2, Adenosine receptor A2b (Homo sapiens, UniProt P29275); assay: Displacement of [3H]PSB603 from recombinant human adenosine A2b receptor expressed in HEK293 cells; format: cell-based
T2 sequence (P29275 whole entry): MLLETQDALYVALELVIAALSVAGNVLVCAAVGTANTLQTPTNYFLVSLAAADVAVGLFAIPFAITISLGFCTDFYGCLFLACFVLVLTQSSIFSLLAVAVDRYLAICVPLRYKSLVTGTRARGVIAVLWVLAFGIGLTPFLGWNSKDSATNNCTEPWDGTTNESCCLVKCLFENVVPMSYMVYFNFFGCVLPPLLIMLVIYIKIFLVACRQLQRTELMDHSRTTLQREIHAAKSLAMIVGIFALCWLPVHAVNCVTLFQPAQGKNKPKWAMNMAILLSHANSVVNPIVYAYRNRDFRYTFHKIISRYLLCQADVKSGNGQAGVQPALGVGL

[3] = molecular target: T3, Adenosine receptor A1 (Rattus norvegicus, UniProt P25099); assay: Displacement of [3H]CCPA from adenosine A1 receptor in rat brain cortical membranes; format: cell membranes
T3 sequence (P25099 whole entry): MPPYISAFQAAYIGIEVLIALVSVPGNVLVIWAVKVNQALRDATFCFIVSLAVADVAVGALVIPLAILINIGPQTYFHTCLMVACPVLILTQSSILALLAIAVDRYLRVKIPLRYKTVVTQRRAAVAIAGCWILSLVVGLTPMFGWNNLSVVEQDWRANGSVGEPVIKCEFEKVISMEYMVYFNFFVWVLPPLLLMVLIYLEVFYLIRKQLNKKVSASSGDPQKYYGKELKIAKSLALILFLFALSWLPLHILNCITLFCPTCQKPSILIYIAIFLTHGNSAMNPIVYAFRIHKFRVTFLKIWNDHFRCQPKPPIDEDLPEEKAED

[4] = molecular target: T4, Amine oxidase [flavin-containing] B (Homo sapiens, UniProt P27338); assay: Inhibition of recombinant human MAOB expressed in baculovirus infected BTI insect cells at 1 to 100 uM using p-tyramine as substrate preincubated for 30 mins followed by substrate addition and measured over 45 mins by horseradish peroxidase-Amplex Red-coupled fluorometric assay relative to control; conditions: 0.75 h
T4 sequence (P27338 whole entry): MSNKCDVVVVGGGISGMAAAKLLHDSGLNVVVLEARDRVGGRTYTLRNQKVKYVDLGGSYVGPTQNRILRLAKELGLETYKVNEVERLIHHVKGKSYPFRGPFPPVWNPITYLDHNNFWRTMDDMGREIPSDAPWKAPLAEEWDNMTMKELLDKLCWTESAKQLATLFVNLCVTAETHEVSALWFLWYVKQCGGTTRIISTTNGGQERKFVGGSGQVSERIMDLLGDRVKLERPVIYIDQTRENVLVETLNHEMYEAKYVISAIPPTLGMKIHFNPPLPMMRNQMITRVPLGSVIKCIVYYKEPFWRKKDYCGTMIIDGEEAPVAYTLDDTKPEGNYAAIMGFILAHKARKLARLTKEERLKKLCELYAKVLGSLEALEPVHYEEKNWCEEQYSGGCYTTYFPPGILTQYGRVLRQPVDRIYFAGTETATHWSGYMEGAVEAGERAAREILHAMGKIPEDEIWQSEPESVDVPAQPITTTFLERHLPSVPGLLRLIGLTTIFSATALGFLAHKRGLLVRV
Outline: (§1)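 Human recombinant MAO-A or MAO-B enzyme. Activity detected fluorometrically with the Amplex Red monoamine oxidase assay.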

[5] = molecular target: T4, Amine oxidase [flavin-containing] B; assay: Inhibition of recombinant human MAOB expressed in baculovirus infected BTI insect cells using p-tyramine as substrate preincubated for 30 mins followed by substrate addition and measured over 45 mins by horseradish peroxidase-Amplex Red-coupled fluorometric assay; outline: as §1
[6] = molecular target: T5, Adenosine receptor A3 (Homo sapiens, UniProt P0DMS8); assay: Displacement of [3H]PSB11 from recombinant human adenosine A3 receptor expressed in CHO cells; format: cell-based
T5 sequence (P0DMS8 whole entry): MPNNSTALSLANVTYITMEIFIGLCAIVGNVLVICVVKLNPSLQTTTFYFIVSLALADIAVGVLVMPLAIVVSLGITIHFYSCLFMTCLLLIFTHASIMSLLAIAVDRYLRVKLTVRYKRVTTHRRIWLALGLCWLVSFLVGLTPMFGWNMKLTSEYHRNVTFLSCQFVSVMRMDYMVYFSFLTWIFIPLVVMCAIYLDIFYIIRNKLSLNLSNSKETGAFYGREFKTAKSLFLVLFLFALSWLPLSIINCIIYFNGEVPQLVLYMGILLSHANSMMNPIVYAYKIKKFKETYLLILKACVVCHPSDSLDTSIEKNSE

[7] = molecular target: T6, Adenosine receptor A1 (Homo sapiens, UniProt P30542); assay: Displacement of [3H]CCPA from recombinant human adenosine A1 receptor expressed in CHO cells; format: cell-based
T6 sequence (P30542 whole entry): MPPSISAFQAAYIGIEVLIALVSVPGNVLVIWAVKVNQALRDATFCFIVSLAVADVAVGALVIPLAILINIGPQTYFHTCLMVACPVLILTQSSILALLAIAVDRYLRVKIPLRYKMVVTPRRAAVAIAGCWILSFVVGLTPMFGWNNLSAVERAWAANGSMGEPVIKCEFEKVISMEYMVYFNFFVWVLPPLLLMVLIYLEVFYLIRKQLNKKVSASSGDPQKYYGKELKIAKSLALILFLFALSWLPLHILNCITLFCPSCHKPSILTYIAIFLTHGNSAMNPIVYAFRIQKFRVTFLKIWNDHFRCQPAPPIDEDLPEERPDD

[8] = molecular target: T7, Adenosine receptor A3 (Homo sapiens) (UniProt P0DMS8); assay: Displacement of [3H]PSB11 from recombinant human adenosine A3 receptor expressed in CHO cells at 1 uM relative to control; format: cell-based
T7 sequence (whole entry): T5 sequence (P0DMS8 whole entry)
Outline: (§2)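 Purchased membranes of CHO cells expressing human A1 ([3H]CCPA) or human A3 ([3H]PSB-11). A single high compound concentration is screened first; for potent compounds, full inhibition curves spanning 3 orders of magnitude. At least three independent experiments.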

[9] = molecular target: T8, Adenosine receptor A1 (Homo sapiens) (UniProt P30542); assay: Displacement of [3H]CCPA from recombinant human adenosine A1 receptor expressed in CHO cells at 1 uM relative to control; format: cell-based; outline: as §2
T8 sequence (whole entry): T6 sequence (P30542 whole entry)

[10] = molecular target: T9, Amine oxidase [flavin-containing] A (Homo sapiens, UniProt P21397); assay: Inhibition of recombinant human MAOA expressed in baculovirus infected BTI insect cells using p-tyramine as substrate preincubated for 30 mins followed by substrate addition and measured over 45 mins by horseradish peroxidase-Amplex Red-coupled fluorometric assay; outline: as §1
T9 sequence (P21397 whole entry): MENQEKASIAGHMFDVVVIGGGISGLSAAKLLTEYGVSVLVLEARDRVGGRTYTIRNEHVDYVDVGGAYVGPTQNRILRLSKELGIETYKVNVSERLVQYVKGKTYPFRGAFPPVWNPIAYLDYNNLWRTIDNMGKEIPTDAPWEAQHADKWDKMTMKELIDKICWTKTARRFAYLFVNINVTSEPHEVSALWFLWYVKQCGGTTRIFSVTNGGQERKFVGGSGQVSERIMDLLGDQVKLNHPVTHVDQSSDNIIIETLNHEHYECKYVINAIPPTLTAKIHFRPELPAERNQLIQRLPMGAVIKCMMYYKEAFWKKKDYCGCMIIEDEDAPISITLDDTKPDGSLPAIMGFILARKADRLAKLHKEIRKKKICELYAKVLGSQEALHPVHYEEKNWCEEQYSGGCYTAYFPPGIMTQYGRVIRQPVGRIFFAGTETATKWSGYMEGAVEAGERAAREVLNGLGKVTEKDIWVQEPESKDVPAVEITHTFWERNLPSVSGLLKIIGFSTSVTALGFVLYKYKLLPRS

[11] = molecular target: T10, Adenosine receptor A2b (Homo sapiens) (UniProt P29275); assay: Displacement of [3H]PSB603 from recombinant human adenosine A2b receptor expressed in HEK293 cells at 1 uM relative to control; format: cell-based
T10 sequence (whole entry): T2 sequence (P29275 whole entry)
Outline: (§3)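 Purchased membranes of HEK cells expressing human A2A ([3H]MSX-2) or human A2B ([3H]PSB-603). A single high compound concentration is screened first; for potent compounds, full inhibition curves spanning 3 orders of magnitude. At least three independent experiments.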

[12] = molecular target: T9, Amine oxidase [flavin-containing] A; assay: Inhibition of recombinant human MAOA expressed in baculovirus infected BTI insect cells at 1 to 100 uM using p-tyramine as substrate preincubated for 30 mins followed by substrate addition and measured over 45 mins by horseradish peroxidase-Amplex Red-coupled fluorometric assay relative to control; conditions: 0.75 h; outline: as §1
[13] = molecular target: T1, Adenosine receptor A2a; assay: Displacement of [3H]MSX2 from recombinant human adenosine A2a receptor expressed in HEK293 cells at 1 uM relative to control; format: cell-based; outline: as §3
[14] = Antioxidant activity assessed as increase in total ferric ion reducing activity at 1000 uM using FeCl3.6H2O and TPTZ incubated for 10 mins under dark condition by FRAP assay relative to control; format: functional; set-up: scale not given: the % may be the effect or the level left
Outline: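 FRAP reagent made by mixing 10 parts 300 mM acetate buffer pH 3.6, 1 part 10 mM TPTZ in 40 mM HCl and 1 part 20 mM FeCl3·6H2O. Reagent mixed with compound solution, 10 min at room temperature in the dark. Ferrous-TPTZ complex read at 593 nm. Result is absorbance increase versus solvent sample. FeSO4·7H2O standard curve, 37.5–1200 μM.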

T1 sequence (P29274 whole entry): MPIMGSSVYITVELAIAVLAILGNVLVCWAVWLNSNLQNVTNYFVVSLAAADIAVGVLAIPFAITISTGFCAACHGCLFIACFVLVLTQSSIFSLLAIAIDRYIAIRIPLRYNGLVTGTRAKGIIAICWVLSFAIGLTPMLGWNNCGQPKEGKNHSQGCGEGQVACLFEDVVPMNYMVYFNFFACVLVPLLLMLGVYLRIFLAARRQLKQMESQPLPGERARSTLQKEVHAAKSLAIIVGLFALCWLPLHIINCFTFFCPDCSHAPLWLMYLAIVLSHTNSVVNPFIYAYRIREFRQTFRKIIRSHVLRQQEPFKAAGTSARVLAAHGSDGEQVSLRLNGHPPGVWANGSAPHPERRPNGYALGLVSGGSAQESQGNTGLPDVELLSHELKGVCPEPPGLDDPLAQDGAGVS

Row | SMILES | Ki [1] [nM] | Ki [2] [nM] | Ki [3] [nM] | inhibition (INH) [4] [%] | IC50 [5] [nM] | Ki [6] [nM] | Ki [7] [nM] | inhibition [8] [%] | inhibition [9] [%] | IC50 [10] [nM] | inhibition [11] [%] | inhibition (INH) [12] [%] | inhibition [13] [%] | Activity [14] [%]
1 | Cn1c(=O)c2c(nc3n2CCCN3CCc2ccncc2)n(C)c1=O | > 1000 | > 1000 | > 1000 | 4 | > 1000 | > 1000 |  |  |  |  |  |  |  | 
2 | Cn1c(=O)c2c(nc3n2CCCCN3Cc2ccccc2Cl)n(C)c1=O | 881 | > 1000 |  |  | 343 | > 1000 | > 1000 | 15 | 10 | > 1000 | 41 | 4 |  | 
3 | Cn1c(=O)c2c(nc3n2CCN3Cc2ccc(F)c(Br)c2)n(C)c1=O | > 1000 | > 1000 |  |  | 177 | > 1000 | > 1000 | 1 | 6 | > 1000 | 2 | 6 | 30 | 
4 | O=C1O[C@H]([C@@H](O)CO)C(O)=C1O |  |  |  |  |  |  |  |  |  |  |  |  |  | 100
5 | COc1ccccc1CN1CCCCn2c1nc1c2c(=O)n(C)c(=O)n1C | 959 | > 1000 |  |  | 1920 | > 1000 | > 1000 | 19 | 13 | > 1000 | 16 | 2 |  | 

Second part, led by results:

Row | Ki [1] [nM] | Ki [2] [nM] | Ki [3] [nM] | inhibition (INH) [4] [%] | IC50 [5] [nM] | Ki [6] [nM] | Ki [7] [nM] | inhibition [8] [%] | inhibition [9] [%] | IC50 [10] [nM] | inhibition [11] [%] | inhibition (INH) [12] [%] | inhibition [13] [%] | SMILES | Activity [14] [%]
6 | 3040 | > 1000 | > 1000 | 1 | > 1000 | > 1000 |  |  |  |  |  |  |  | Cn1c(=O)c2c(nc3n2CCCN3CCc2cccnc2)n(C)c1=O | 
7 | 2020 | > 1000 | 2650 | 20 | > 1000 | > 1000 |  |  |  |  |  |  |  | Cn1c(=O)c2c(nc3n2CCCN3Cc2cccs2)n(C)c1=O | 
8 | > 1000 | > 1000 | > 1000 | 24 | > 1000 | > 1000 |  |  |  |  |  |  |  | Cn1c(=O)c2c(nc3n2CCCN3Cc2cc(F)c(F)c(F)c2)n(C)c1=O | 
